Test [1] concerns the target T1, HSL (Mus musculus, UniProt P54310).
T1 sequence (P54310 1-759): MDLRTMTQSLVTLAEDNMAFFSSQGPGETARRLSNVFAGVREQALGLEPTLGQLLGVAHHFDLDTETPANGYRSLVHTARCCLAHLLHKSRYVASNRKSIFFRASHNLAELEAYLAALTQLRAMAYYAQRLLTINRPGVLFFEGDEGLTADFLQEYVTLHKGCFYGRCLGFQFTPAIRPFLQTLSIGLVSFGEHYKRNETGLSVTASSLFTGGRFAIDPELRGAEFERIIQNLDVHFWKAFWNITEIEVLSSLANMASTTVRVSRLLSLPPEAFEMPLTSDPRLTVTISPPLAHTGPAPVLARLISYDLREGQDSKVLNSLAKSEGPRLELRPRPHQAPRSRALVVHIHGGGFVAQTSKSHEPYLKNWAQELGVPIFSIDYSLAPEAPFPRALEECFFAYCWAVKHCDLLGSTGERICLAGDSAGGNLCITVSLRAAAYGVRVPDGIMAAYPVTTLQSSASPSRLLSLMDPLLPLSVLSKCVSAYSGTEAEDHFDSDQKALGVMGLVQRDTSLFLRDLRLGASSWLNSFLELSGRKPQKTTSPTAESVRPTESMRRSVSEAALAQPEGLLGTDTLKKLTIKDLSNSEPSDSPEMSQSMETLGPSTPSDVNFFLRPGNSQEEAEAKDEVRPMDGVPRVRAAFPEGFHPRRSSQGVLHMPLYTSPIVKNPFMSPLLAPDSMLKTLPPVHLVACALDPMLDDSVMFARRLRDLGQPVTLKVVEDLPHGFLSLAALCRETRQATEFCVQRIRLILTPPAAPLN
Nature of the test: Competitive ABPP in rosiglitazone-differentiated 3T3-10T1/2 adipocyte proteome. In kind it is biochemical.

Test [2] deals with AChE (Mus musculus, UniProt P21836). To be noted: mouse brain proteome; for IC50: read-out: IC50 for AChE, substrate acetylthiocholine.
Sequence of AChE (P21836 32-614): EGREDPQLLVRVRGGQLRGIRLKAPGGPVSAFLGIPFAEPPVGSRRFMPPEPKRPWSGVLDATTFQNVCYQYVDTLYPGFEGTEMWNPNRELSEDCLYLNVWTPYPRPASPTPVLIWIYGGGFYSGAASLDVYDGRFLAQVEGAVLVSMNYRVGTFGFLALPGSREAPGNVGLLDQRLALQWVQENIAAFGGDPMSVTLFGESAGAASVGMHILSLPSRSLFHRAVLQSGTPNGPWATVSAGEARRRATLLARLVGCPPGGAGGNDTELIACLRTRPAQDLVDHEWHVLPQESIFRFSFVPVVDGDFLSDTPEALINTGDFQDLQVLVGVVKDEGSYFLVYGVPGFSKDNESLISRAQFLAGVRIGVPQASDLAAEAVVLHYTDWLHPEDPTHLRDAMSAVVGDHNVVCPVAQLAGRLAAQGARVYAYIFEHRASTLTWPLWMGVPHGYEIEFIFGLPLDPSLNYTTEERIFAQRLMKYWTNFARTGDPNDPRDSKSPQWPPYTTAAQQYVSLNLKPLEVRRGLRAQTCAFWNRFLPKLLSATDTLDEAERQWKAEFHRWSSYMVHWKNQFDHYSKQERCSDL
Test [3] deals with T2, FAAH (Mus musculus, UniProt O08914).
T2 sequence (O08914 1-579): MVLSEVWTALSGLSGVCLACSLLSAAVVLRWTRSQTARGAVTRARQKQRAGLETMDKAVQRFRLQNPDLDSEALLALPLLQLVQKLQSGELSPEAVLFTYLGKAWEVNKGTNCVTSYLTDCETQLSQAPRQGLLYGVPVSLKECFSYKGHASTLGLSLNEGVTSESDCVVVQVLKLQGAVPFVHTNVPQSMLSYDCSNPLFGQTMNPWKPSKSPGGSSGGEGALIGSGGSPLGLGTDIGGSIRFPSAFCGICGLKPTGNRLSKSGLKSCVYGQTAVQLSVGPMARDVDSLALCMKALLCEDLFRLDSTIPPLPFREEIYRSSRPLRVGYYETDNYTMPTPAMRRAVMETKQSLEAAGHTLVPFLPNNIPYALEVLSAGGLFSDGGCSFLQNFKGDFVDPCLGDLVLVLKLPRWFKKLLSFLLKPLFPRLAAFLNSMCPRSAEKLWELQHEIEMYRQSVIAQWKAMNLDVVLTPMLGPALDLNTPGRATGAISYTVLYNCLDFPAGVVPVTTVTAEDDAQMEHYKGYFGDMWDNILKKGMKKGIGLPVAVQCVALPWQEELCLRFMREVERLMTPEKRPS
The test is described as follows: Competitive ABPP of FAAH in mouse brain proteome. In kind it is biochemical. Conditions: gel-based competitive ABPP of a mouse brain proteome.

The target in test [4] is T3, mouse brain KIAA1363 (Mus musculus, UniProt Q8BLF1).
T3 sequence (Q8BLF1 1-408): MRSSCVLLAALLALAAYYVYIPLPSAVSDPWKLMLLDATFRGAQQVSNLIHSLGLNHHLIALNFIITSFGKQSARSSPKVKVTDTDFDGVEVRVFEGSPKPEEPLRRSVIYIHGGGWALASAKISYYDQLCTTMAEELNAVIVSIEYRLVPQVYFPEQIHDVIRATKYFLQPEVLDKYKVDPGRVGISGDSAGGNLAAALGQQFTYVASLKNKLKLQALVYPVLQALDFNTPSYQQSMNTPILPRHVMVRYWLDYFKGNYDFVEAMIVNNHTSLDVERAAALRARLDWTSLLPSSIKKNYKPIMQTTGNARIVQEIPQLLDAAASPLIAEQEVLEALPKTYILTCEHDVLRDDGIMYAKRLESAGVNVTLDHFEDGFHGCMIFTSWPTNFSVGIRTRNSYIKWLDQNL
The test is described as follows: Gel-based competitive ABPP. The format is biochemical. Conditions: read-out: IC50 for KIAA1363, mouse brain proteome.

Test [5] deals with MAGE lipids. The test is described as follows: Lipid measurements. The format is cell-based, human. Conditions: for MAGE lipids: prostate cancer cells (Figure S4); for MAGE lipid levels: 1 μM, 48 hr.
Test [6] deals with PC3 cells. The test is described as follows: Invasion assay. In kind it is cell-based, human. Conditions: prostate cancer (PC3) cells; JW480 1 μM, 48 h in situ.
The test system of test [7] is PC3 cells. The test is described as follows: Serum-free cell survival assay. The format is cell-based, human. Conditions: prostate cancer (PC3) cells; JW480 1 μM, 48 h in situ.
The subject of test [8] is PC3 cells. The test is described as follows: Cell migration assay. In kind it is cell-based, human. Conditions: prostate cancer (PC3) cells; JW480 1 μM, 48 h in situ.
For test [9], the target named is serine hydrolase activities detected in the brain proteome (Mus musculus, UniProt P21836). To be noted: brain proteome of treated mice (Figure 4C).
Sequence of serine hydrolase activities detected in the brain proteome (P21836 32-614): as the sequence (P21836 32-614) above
Test [10] concerns LNCaP cells. The test is described as follows: Cell survival assay in LNCaP cells. The format is cell-based, human. Conditions: which express low levels of KIAA1363.
The target in test [11] is T4, KIAA1363 (Homo sapiens, UniProt Q6PIU2).
T4 sequence (Q6PIU2 1-408): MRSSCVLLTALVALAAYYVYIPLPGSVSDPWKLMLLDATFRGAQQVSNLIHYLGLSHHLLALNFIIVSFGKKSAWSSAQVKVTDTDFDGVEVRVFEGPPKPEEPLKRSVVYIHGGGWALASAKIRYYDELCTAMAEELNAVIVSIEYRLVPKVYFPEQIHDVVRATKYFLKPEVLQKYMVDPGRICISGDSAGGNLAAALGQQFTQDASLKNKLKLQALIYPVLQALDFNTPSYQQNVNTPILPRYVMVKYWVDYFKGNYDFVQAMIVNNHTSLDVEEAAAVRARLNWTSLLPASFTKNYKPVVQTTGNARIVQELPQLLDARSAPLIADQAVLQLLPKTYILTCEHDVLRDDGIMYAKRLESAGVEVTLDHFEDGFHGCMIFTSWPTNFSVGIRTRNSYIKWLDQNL
The test is described as follows: Gel-based competitive ABPP in PC3 cell proteomes. The format is biochemical. To be noted: read-out: IC50 for human KIAA1363, in vitro treatment.

The test system of test [12] is other mouse brain serine hydrolases. Nature of the test: Gel-based competitive ABPP, other serine hydrolases of mouse brain proteome. In kind it is biochemical.
Test [13] concerns serine hydrolase activities detected in PC3 cells. The test is described as follows: Competitive ABPP-MudPIT of PC3 cells treated in situ. To be noted: 1 μM in situ, ~30 serine hydrolase activities. The format is cell-based, human.
The target of test [14] is T4, KIAA1363. The test is described as follows: Gel-based competitive ABPP in living PC3 cells. In kind it is cell-based. Conditions: for IC50: read-out: IC50 for KIAA1363.
Test [15] deals with T5, KIAA1363 (2-acetyl MAGE hydrolase activity) (Homo sapiens, UniProt Q6PIU2).
T5 sequence (Q6PIU2 1-408): T4 sequence (Q6PIU2 1-408)
The test is described as follows: 2-Acetyl MAGE hydrolytic activity assay in prostate cancer cells. In kind it is cell-based. Conditions: 1 μM, 48 h.

Test [16] deals with PC3 tumor xenograft. The test is described as follows: PC3 tumor xenograft growth in SCID mice. The format is in vivo, mouse. Conditions: 80 mg/kg, oral gavage, one dose per day, versus vehicle. A digest of the protocol:
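PC3 cells were washed, trypsinised, resuspended serum-free at 2.0 × 10^4 cells/μL, and 100 μL was injected into the flank of C.B17 SCID mice. Dosing was once daily by oral gavage in PEG300 (4 μL/g) or vehicle, starting immediately after injection. Tumours were measured with calipers every 3 days and excised 4 hr after the final dose on day 33 for ABPP.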

Test [17] concerns the target T6, brain KIAA1363 (Mus musculus, UniProt Q8BLF1).
T6 sequence (Q8BLF1 1-408): T3 sequence (Q8BLF1 1-408)
Nature of the test: Competitive ABPP of brain proteomes from inhibitor-treated mice. Conditions: for inhibition of brain KIAA1363: 4 hr. The format is in vivo.

Structures are written as SMILES. Entries after “also recorded” stand apart in the source; their conditions may differ.

For `CC1(C)Cc2cccc(OC(=O)NCc3ccc(F)cc3)c2O1` [WWL38], the “cross-reactivity with HSL” value in [1] is reported as “cross-reactivity”. Moreover, the “cross-reactivity with AChE” value in [2] is reported as “cross-reactivity”. Moreover, the “selectivity for KIAA1363 compared to FAAH” value in test [3] was “good selectivity”. Further, the IC50 in test [4] was roughly 200 nM.
`CCCCOC[C@H]1CCCC[C@H]1COCCNC(=O)Oc1ccccc1F` [AS115, reference compound]: the MAGE lipids result in test [5] was “reductions”. For the same compound, in test [6], the invasion entry is reported as “also observed”. In addition, the “survival in serum-free media” value in test [7] was “also observed”.
As to `COc1ccc(CNC(=O)Oc2cccc3c2OC(C)(C)C3)cc1` [JW148], the “cross-reactivity with HSL” value in test [1] is given as “cross-reactivity”. Also, in test [2], the “cross-reactivity with AChE” value was “cross-reactivity” and the IC50 was found to be 1000 nM. Besides, in [3], the “selectivity for KIAA1363 compared to FAAH” value is “good selectivity”. For the same compound, the MAGE lipids entry in test [5] was “reductions”. The migration result in test [8] was “also observed”. Besides, the half-maximal inhibitory concentration (IC50) in test [4] is roughly 200 nM. In addition, in test [6], the invasion result is reported as “also observed”. In addition, in test [7], the “survival in serum-free media” value was “also observed”.
With `CC(C)c1ccccc1OC(=O)NCCc1ccc2ccccc2c1` [JW480], in [1], the “cross-reactivity with HSL” value was “negligible cross-reactivity”. Further, the “cross-reactivity with AChE by competitive ABPP-MudPIT” value in [9] is given as “negligible cross-reactivity”. Besides, the “cross-reactivity with AChE” value in test [2] is reported as “negligible cross-reactivity”. Further, the IC50 in test [2] was greater than 100000 nM; in test [11], 12 nM; in test [14] (PC3 cells, in situ) it was 6 nM; in [14] (living PC3 cells, in situ treatment, presence or absence of 10% fetal calf serum), 6 to 12 nM. The “survival in LNCaP cells” value in [10] is listed as “did not affect”. Besides, the “cross-reactivity with other mouse brain serine hydrolases” value in test [12] is “negligible cross-reactivity”. In [13], the “off-target activity across serine hydrolases by ABPP-MudPIT” value is listed as “no off-target activity; also recorded: only KIAA1363 was inhibited”. The MAGE lipid levels result in [5] (DU145 cells) and in [5] (PC3 cells) was “significant reductions; also recorded: significantly reduces” each time. Besides, in [8], the migration result is “reductions; also recorded: reduced”. In addition, the invasion entry in test [6] was “reductions; also recorded: reduced”. In test [14] (1 μM, in situ), the “time in situ inhibition of KIAA1363 was maintained” value was “at least 48 hr”. The “2-acetyl MAGE hydrolase activity” value in test [15] (DU145 cells) and in [15] (PC3 cells) was “completely blocked; also recorded: ablates” each time. The PC3 tumor growth entry in test [16] is reported as “significantly impaired; also recorded: significantly reduces”. The “survival in serum-free media” value in test [7] is given as “reductions; also recorded: reduced”. Further, the “time of full inhibition of KIAA1363 in mice” value in [17] (following a single administration, orally active) was “at least 24 hrs”. In addition, the “inhibition of brain KIAA1363” value in test [17] (mice, 5 mg/kg i.p.) is recorded as “complete inhibition”; in test [17] (mice, 20 mg/kg oral), “complete inhibition”. For the same compound, in test [17] (mice, single administration, 20 mg/kg, oral), the “time inhibition of KIAA1363 was maintained in vivo” value is given as “up to 24 hr”.

These data come from publication PMC3119342 (Chemistry & biology, 2011).
